Data published in ChEMBL document CHEMBL4689842, “EUbOPEN Chemogenomics Library wave 1” (2021).

Columns and labels:
Assay type in all cases: toxicity, cell-based
Fibroblast [1] = assay: Multiplex assay against human fibroblast
Procedure, shortened: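 Values for tubulin, mitochondrial-mass and membrane-permeability phenotypes are per cents of cells with healthy nuclei. These cells were identified by CellPathfinder machine-learning gating of live cells that had been stained at seeding with Hoechst33342, BioTracker Green Microtubule Cytoskeleton Dye, MitoTracker Red and Annexin V Alexa Fluor 680 and imaged on a CQ1 microscope at 37°C and 5% CO2 after compound addition. The gating first set Hoechst high-intensity objects apart from normal cells, then split normal cells into healthy, pyknosed or fragmented nuclei, and pyknosed cells into mitotic or apoptotic.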

Fibroblast [2] = assay: Incucyte cell viability with human fibroblast; conditions: 10 µM, compound concentration 10 uM; further: filed as whole numbers so only -1 and 0 and 1 occur
U2OS = assay: Incucyte cell viability with U2OS; conditions: human, 10 µM, compound concentration 10 uM; further: filed as whole numbers so only -1 and 0 and 1 occur
[3] = 12 h, 1 µM, compound concentration 1 uM, replicate 1
[4] = 12 h, 1 µM, compound concentration 1 uM, replicate 2
[5] = 12 h, 10 µM, compound concentration 10 uM, replicate 1
[6] = 12 h, 10 µM, compound concentration 10 uM, replicate 2
[7] = 24 h, 1 µM, compound concentration 1 uM, replicate 1
[8] = 24 h, 1 µM, compound concentration 1 uM, replicate 2
[9] = 24 h, 10 µM, compound concentration 10 uM, replicate 1
[10] = 24 h, 10 µM, compound concentration 10 uM, replicate 2
[11] = 6 h, replicate number 1, timepoint 6 hours
[12] = 12 h, replicate number 1, timepoint 12 hours
[13] = 18 h, replicate number 1, timepoint 18 hours
[14] = 24 h, replicate number 1, timepoint 24 hours
[15] = 24 h, replicate number 2, timepoint 24 hours

## Cc1c(Nc2ccc(S(=O)(=O)N3CCN(C)CC3)cc2F)nc2ccc(Nc3cnn(C4CC4)c3)cn2c1=O
Fibroblast [1]; [3]
  Population Apoptotic (%): 64%
  Population Fragmented Nuclei (%): 30%
  Population Healthy Nuclei (%): 50%
  Population Hoechst High Intensity Objects (%): 12%
  Population Membrane Permeable-Phenotype (%): 31%
  Population Mitochondria Different-Phenotype (%): 6%
  Population Mitotic Cells (%): 35%
  Population Normal (%): 87%
  Population Pyknosed Nuclei (%): 19%
  Population Tubulin-Different-Phenotype (%): 43%
  Total Cell Count: 263
Fibroblast [1]; [4]
  Population Apoptotic (%): 80%
  Population Fragmented Nuclei (%): 62%
  Population Healthy Nuclei (%): 24%
  Population Hoechst High Intensity Objects (%): 40%
  Population Membrane Permeable-Phenotype (%): 55%
  Population Mitochondria Different-Phenotype (%): 11%
  Population Mitotic Cells (%): 20%
  Population Normal (%): 59%
  Population Pyknosed Nuclei (%): 13%
  Population Tubulin-Different-Phenotype (%): 66%
  Total Cell Count: 62
Fibroblast [1]; [5]
  Population Apoptotic (%): 79%
  Population Fragmented Nuclei (%): 27%
  Population Healthy Nuclei (%): 58%
  Population Hoechst High Intensity Objects (%): 12%
  Population Membrane Permeable-Phenotype (%): 7%
  Population Mitochondria Different-Phenotype (%): 1%
  Population Mitotic Cells (%): 20%
  Population Normal (%): 87%
  Population Pyknosed Nuclei (%): 13%
  Population Tubulin-Different-Phenotype (%): 2%
  Total Cell Count: 288
Fibroblast [1]; [6]
  Population Apoptotic (%): 50%
  Population Fragmented Nuclei (%): 55%
  Population Healthy Nuclei (%): 40%
  Population Hoechst High Intensity Objects (%): 27%
  Population Membrane Permeable-Phenotype (%): 9%
  Population Mitochondria Different-Phenotype (%): 0%
  Population Mitotic Cells (%): 50%
  Population Normal (%): 72%
  Population Pyknosed Nuclei (%): 3%
  Population Tubulin-Different-Phenotype (%): 19%
  Total Cell Count: 72
Fibroblast [1]; [7]
  Population Apoptotic (%): 72%
  Population Fragmented Nuclei (%): 30%
  Population Healthy Nuclei (%): 53%
  Population Hoechst High Intensity Objects (%): 12%
  Population Membrane Permeable-Phenotype (%): 14%
  Population Mitochondria Different-Phenotype (%): 1%
  Population Mitotic Cells (%): 27%
  Population Normal (%): 87%
  Population Pyknosed Nuclei (%): 16%
  Population Tubulin-Different-Phenotype (%): 38%
  Total Cell Count: 257
Fibroblast [1]; [8]
  Population Apoptotic (%): 100%
  Population Fragmented Nuclei (%): 57%
  Population Healthy Nuclei (%): 31%
  Population Hoechst High Intensity Objects (%): 30%
  Population Membrane Permeable-Phenotype (%): 40%
  Population Mitochondria Different-Phenotype (%): 0%
  Population Mitotic Cells (%): 0%
  Population Normal (%): 69%
  Population Pyknosed Nuclei (%): 10%
  Population Tubulin-Different-Phenotype (%): 40%
  Total Cell Count: 68
Fibroblast [1]; [9]
  Population Apoptotic (%): 65%
  Population Fragmented Nuclei (%): 22%
  Population Healthy Nuclei (%): 63%
  Population Hoechst High Intensity Objects (%): 13%
  Population Membrane Permeable-Phenotype (%): 7%
  Population Mitochondria Different-Phenotype (%): 1%
  Population Mitotic Cells (%): 34%
  Population Normal (%): 86%
  Population Pyknosed Nuclei (%): 13%
  Population Tubulin-Different-Phenotype (%): 3%
  Total Cell Count: 293
Fibroblast [1]; [10]
  Population Apoptotic (%): 0%
  Population Fragmented Nuclei (%): 57%
  Population Healthy Nuclei (%): 38%
  Population Hoechst High Intensity Objects (%): 21%
  Population Membrane Permeable-Phenotype (%): 9%
  Population Mitochondria Different-Phenotype (%): 4%
  Population Mitotic Cells (%): 100%
  Population Normal (%): 78%
  Population Pyknosed Nuclei (%): 3%
  Population Tubulin-Different-Phenotype (%): 0%
  Total Cell Count: 73
Fibroblast [2]; 0 h, replicate number 2, timepoint 0 hours
  Growth Rate: 0
Fibroblast [2]; [11]
  Growth Rate: 0
Fibroblast [2]; [12]
  Growth Rate: 0
Fibroblast [2]; [13]
  Growth Rate: 0
Fibroblast [2]; [14]
  Growth Rate: 0
Fibroblast [2]; [15]
  Growth Rate: 1
U2OS; 0 h, replicate number 1, timepoint 0 hours
  Growth Rate: 0
U2OS; [11]
  Growth Rate: 0
U2OS; 6 h, replicate number 2, timepoint 6 hours
  Growth Rate: 1
U2OS; [12]
  Growth Rate: 0
U2OS; 12 h, replicate number 2, timepoint 12 hours
  Growth Rate: 1
U2OS; [13]
  Growth Rate: 0
U2OS; 18 h, replicate number 2, timepoint 18 hours
  Growth Rate: 1
U2OS; [14]
  Growth Rate: 0
U2OS; [15]
  Growth Rate: 1
